PRMT1 inh: inhibitors of human PRMT1. 370,000 tested, 1.3% active. AID 652257. Q99873. inhibition, % at 2.79 µM. recombinant PRMT1, activity-based probe fluorescence polarization;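 active = inhibition above about 21% made by adding two undisclosed values, limit read from the data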
GSTO1 counter: GSTO1 inhibition, counter-screen for RBBP9 inhibitors | P78417 | recombinant GSTO1, activity-based probe fluorescence polarization | inhibition, % at 5.96 µM | 300,000 tested, 1.1% active | AID 1974;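 active = inhibition above the campaign mean inhibition plus 3 SD, cut at about 35% in these data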;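 note: 0% = GSTO1-1 with DMSO and 100% = wells lacking GSTO1-1 enzyme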
TDP2 inh: blocks human TDP2 phosphodiesterase activity. recombinant TDP2, T5PNP hydrolysis, p-nitrophenol absorbance 415 nm. O95551. 370,000 tested, 0.34% active. inhibition, % at 12.8 µM;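 active = inhibition above the mean of all tested compounds plus 3 SD, set per campaign, cut at about 25% in these data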;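 note: 0% = DMSO with enzyme and 100% = buffer with substrate but no TDP2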
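Test system: human TDP2 enzyme; Input: 120 nM TDP2 per well; Buffer or medium: Mg2+-containing Tris-HCl buffer, pH 7.5; Reagent: 5 mM T5PNP; Dosing: 12.8 µM single point, 1% DMSO; Incubation: reaction 2 h, 37 °C; Detection: p-Nitrophenol epi absorbance; Read-out: % inhibition relative to enzyme-containing and enzyme-free wells; Replicates: single well per compound.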
E coli Lon inh: inhibits E. coli Lon protease. P0A9M0. purified E. coli Lon protease, fluorescence polarization. inhibition, % at 7.94 µM. 360,000 tested, 0.42% active. AID 602123; in the data active = inhibition above about 13%, passing the limit was not always enough;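 note: 0% = enzyme with probe and DMSO and 100% = no enzyme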
PAD4 FP inh: inhibitors of human PAD4; inhibition, % at 6.36 µM; Q9UM07; 330,000 tested, 0.41% active; recombinant PAD4, RCA probe fluorescence polarization; AID 485272;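 active = percent inhibition above a cutoff equal to the mean of all tested compounds plus 3 SD, cut at about 15% in these data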;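 note: 0% = PAD4 with RCA probe and DMSO and 100% = probe without PAD4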
Target sequence (Q9UM07 whole entry, looked up): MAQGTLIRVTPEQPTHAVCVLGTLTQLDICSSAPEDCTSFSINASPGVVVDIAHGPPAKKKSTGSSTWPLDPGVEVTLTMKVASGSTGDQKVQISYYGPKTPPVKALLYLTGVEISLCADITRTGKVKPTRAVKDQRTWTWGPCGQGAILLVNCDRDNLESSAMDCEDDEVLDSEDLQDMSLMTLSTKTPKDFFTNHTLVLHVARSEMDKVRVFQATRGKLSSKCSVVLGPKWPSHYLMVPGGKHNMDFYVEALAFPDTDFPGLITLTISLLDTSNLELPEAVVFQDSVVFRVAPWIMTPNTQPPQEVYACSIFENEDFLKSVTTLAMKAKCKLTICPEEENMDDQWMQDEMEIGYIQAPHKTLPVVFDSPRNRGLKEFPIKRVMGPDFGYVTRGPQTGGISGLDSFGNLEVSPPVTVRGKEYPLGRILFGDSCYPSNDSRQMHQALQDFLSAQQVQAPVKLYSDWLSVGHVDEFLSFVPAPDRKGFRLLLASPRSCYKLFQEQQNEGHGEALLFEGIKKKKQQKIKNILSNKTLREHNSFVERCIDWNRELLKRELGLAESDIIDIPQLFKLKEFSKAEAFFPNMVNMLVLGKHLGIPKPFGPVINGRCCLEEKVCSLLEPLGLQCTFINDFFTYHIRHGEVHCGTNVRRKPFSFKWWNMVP
PRMT1 confirm: PRMT1 (human) inhibition, FP confirmation; shares compounds with PRMT1 inh; recombinant His-PRMT1, activity-based probe fluorescence polarization; inhibition, % at 2.79 µM; 3,300 tested, 42% active; AID 687036;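 active = mean inhibition across replicates above the hit cutoff derived for the earlier primary screen, cut at about 22% in these data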
Numbers without * were called inactive; nt = no result given. Hits are enriched below; roughly 2.5% of the tested compounds scored in any of these assays.

SMILES	PRMT1 inh	GSTO1 counter	TDP2 inh	E coli Lon inh	PAD4 FP inh	PRMT1 confirm
Oc1ccc2ccccc2c1CNc1cnc2ccccc2c1	43*	3	-3	7	-3	29*
Cc1ccc(-c2csc(N/N=C/c3ccco3)n2)cc1	13	0	-3	-2	-1	nt
O=C(CSc1nc2c(sc3ccccc32)c(=O)n1CCO)NCc1ccco1	10	-4	13	-1	0	nt
CCSc1nc(=S)cc(C)[nH]1	69*	0	-15	4	-8	41*
CC(C)CCNC(=O)C1CCN(c2cncnc2)CC1	2	nt	0	nt	nt	nt
CC(=O)c1sc2nsc(SCCN3CCCCC3)c2c1N	27*	29	-9	-1	-1	4
COC(=O)C1CN(CCc2ccccc2)CCS(=O)(=O)N1Cc1ccc(C)cc1 (centres undefined)	-1	nt	2	nt	nt	nt
C=CCN(Cc1ccc2c(c1)OCO2)C(C#CCCCC)C(C)C (centres undefined)	1	nt	4	nt	nt	nt
N#Cc1c(-c2ccncc2)c2c([nH]c1=S)CCCC2	37*	1	-9	-7	-9	8
CC[C@@H](CCCc1ccc(F)cc1)CN(Cc1ccc(OC)cc1)S(=O)(=O)c1ccc(C)cc1	-3	nt	7	nt	nt	nt
CC[n+]1c(C)sc2cc(C)ccc21	74*	2	-6	0	14	16
O=S(=O)(C/C(=C/CO)S(=O)(=O)c1ccccc1)c1ccccc1	29*	-7	-18	-4	7	7
COc1ccc(NC(=O)CN(C)C(=O)C2CCCO2)cc1 (centres undefined)	-5	nt	-3	-13	-4	nt
O=C(CSCC(=O)c1ccccc1)Nc1ccccc1Cl	99*	1	2	-2	0	28*
O=C(O)/C=C/C(=O)Nc1ccc(SC(F)(F)F)cc1	7	1	11	-3	-5	nt
COc1ccc(CN2CCNC(=O)C2CC(=O)NCc2csc(C(C)C)n2)c(OC)c1 (centres undefined)	0	1	2	nt	-4	nt
CCOC(=O)C(Cc1ccccc1)C1(C)Oc2ccccc2O1 (centres undefined)	-4	nt	-9	nt	nt	nt
CCO[C@H]1OC(C(N)=O)=C[C@@H](c2ccccc2)[C@@H]1CCCO	73*	-5	11	-1	1	-5
Cc1ccccc1N1CCN(C(=O)c2ccccc2NC(=O)/C=C\C(=O)O)CC1	27*	0	1	-6	-5	7
Cc1ccc(/C=N/n2c(-c3cccs3)n[nH]c2=S)cc1	25*	-14	-2	7	4	13
Cc1ccc(C2CCC3(CCC(=O)N3CCO)CC2)cc1 (centres undefined)	-3	nt	1	nt	nt	nt
CCOc1ccc(-n2c(Cc3cc(=O)[nH]c(=O)[nH]3)nnc2SCC)cc1	-2	-5	6	6	-3	nt
Cc1cccn2c(=O)c3cc(C#N)c(=NC(=O)c4ccco4)n(Cc4ccco4)c3nc12	12	4	-9	3	-3	nt
CCC(Oc1ccccc1)C(=O)Nc1ccccc1OC (centres undefined)	0	-3	-6	-5	-8	nt
O=C(CCSC1=NCCCN1)c1ccc(F)cc1	31*	nt	-5	1	nt	47*
SMILES	PRMT1 inh	GSTO1 counter	TDP2 inh	E coli Lon inh	PAD4 FP inh	PRMT1 confirm
O=C(O)C(c1ccccc1)N1C(=O)/C(=C\c2ccc(O)c(O)c2)SC1=S (centres undefined)	39*	-67	-6	-35	-24	45*
COc1ccc(-c2ccc3c(n2)CCCN3S(=O)(=O)c2ccc(C#N)cc2)cc1	45*	nt	-10	nt	nt	26*
CCn1c(C)c(CS(=O)(=O)c2ccccc2)[nH]c1=O	69*	9	-3	0	5	73*
O=C(c1ccc(F)cc1Cl)N1CCCC(c2nc(-c3cccs3)no2)C1 (centres undefined)	1	nt	-4	nt	nt	nt
COc1ccc(N2C(=O)CC(N3CCC(O)(c4cccc(C(F)(F)F)c4)CC3)C2=O)cc1 (centres undefined)	61*	0	11	-3	2	-3
Cn1cc(P(=S)(N2CCOCC2)N2CCOCC2)cc1P(=O)(N1CCOCC1)N1CCOCC1	40*	-7	-8	-3	3	6
O=C(OCc1ccccc1)[C@H](Cc1ccccc1)NC(=O)[C@@H]1CC=C[C@@H]2CCN(Cc3ccc(Cl)cc3)C(=O)[C@@H]21	1	nt	4	nt	nt	nt
Cc1cc(C(=O)O[C@H]2CCC[C@@]3(C(=O)N(Cc4ccccc4)c4ccccc43)[C@H]2NC(=O)CCc2ccccc2)no1	-4	nt	-1	nt	nt	nt
O=C(NCc1ccncc1)C1Cc2c(-c3ccc4c(c3)OCO4)ccnc2O1 (centres undefined)	40*	nt	-4	6	nt	11
CCOC(=O)c1c(NC(=O)COC(=O)CCOc2cc(C)ccc2C)sc(C(=O)N(C)C)c1C	-4	nt	-5	-19	nt	nt
CC(=O)C1=C(C)NC(SCC(=O)Nc2nccs2)=C(C#N)C1c1ccccc1Cl (centres undefined)	26*	2	-6	4	4	0
CC(COc1cccc(C#N)c1)CN1CCC(C(O)(c2ccccc2)c2ccccc2)CC1 (centres undefined)	-4	nt	-13	nt	nt	nt
Cc1ccc2nc(-c3ccco3)c(Cc3ccccc3C(F)(F)F)n2c1	33*	nt	1	nt	nt	19
O=C(O)Cc1csc(NC(=O)CSc2cccc(C(=O)O)n2)n1	-4	-1	2	-1	0	nt
Cc1cc(NC(=O)CSC2=NCCS2)no1	39*	-5	-8	1	-1	19
COC/C=C/C1=CC2=CC(=O)C(C)(OC(=O)c3cnc4ccccc4n3)C(=O)C2=CN1CCCOC(C)C (centres undefined)	4	22	8	13	1	nt
Cc1cccc2nc(CSc3nc4cc([N+](=O)[O-])ccc4s3)cn12	53*	4	2	-18	-3	-3
COc1ccc(NC(=O)C(OC(=O)c2cnc(C)cn2)c2ccccc2)cc1Cl (centres undefined)	-1	0	1	-9	-7	nt
O=C(N/N=C/c1ccc(OCc2ccccc2)cc1)c1ccncc1	-4	0	4	1	-4	nt
CCCC(=Nc1ccccc1)C1=C(O)C(C(=O)OC)C(C)(C)CC1=O (centres undefined)	0	1	-9	-7	-2	nt
Cn1cc(C(=O)N/N=C/c2ccc([N+](=O)[O-])cc2)c2ccccc21	-1	-12	0	-3	1	nt
CCCCCn1nnnc1C1(C)Cn2nccc2C(=O)N1Cc1ccco1 (centres undefined)	1	nt	-4	nt	nt	nt
